Measurements of several laboratories.
Each line is one published result; the experiments were not run side by side.
Target: Serine/threonine-protein kinase TAO3 (TAOK3, Homo sapiens, UniProt Q9H2K8)
One construct used (Q9H2K8 1-898): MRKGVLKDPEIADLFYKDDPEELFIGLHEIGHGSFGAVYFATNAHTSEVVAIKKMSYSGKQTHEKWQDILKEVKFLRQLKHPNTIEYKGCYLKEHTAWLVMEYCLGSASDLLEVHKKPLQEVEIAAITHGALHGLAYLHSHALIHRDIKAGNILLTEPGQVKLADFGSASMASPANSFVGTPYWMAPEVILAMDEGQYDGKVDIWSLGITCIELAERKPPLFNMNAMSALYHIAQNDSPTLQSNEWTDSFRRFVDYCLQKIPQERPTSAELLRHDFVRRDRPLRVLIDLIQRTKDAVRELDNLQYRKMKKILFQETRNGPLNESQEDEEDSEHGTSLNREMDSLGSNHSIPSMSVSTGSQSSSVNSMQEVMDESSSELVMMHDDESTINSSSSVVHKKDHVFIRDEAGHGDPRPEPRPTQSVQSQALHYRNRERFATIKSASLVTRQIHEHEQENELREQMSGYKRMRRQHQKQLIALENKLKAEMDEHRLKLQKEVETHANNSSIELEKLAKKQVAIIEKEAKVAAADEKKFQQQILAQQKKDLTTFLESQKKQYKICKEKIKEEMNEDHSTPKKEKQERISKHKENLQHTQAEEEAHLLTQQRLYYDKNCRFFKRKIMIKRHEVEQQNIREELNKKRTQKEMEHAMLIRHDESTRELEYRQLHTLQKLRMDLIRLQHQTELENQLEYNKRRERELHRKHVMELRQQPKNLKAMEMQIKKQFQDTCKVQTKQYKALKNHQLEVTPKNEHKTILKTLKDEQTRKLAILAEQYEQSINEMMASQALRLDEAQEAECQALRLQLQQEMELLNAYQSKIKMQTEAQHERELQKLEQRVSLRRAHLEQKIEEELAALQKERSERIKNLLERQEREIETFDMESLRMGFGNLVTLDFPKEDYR

| SMILES | effect on | mode | technique | concentration | measurement | result |
| --- | --- | --- | --- | --- | --- | --- |
| O=C1NC(=O)c2cc(Nc3ccc(F)cc3)c(Nc3ccc(F)cc3)cc21 | cell-free assay |  |  | 0.5 µM | remaining signal | 89.9% |
| O=C(O)[C@@H]1[C@@H](Cn2nnc3ccccc3c2=O)CC[C@H]1C(=O)c1ccc(OCCC2CCOCC2)cc1 | cell-free assay |  | competition with immobilised ligand | 1 µM | remaining binding | 100% |
| Cc1ccc(Nc2nccc(N(C)c3ccc4c(C)n(C)nc4c3)n2)cc1S(N)(=O)=O | enzyme activity | inhibitor |  | 10 µM | inhibition | 96% |
| Cc1nccc(COC(=O)N2C[C@@H]3[C@@H](CNC(=O)c4ccc5[nH]nnc5c4)[C@@H]3C2)n1 | cell-free assay |  | competition with immobilised ligand | 1 µM | remaining binding | 83% |
| CN(C)c1nccc(-c2cnn3ncccc23)n1 | binding |  |  | 1 µM | remaining binding | 73% |
| CC(C)(C)c1nc(-c2cccc(NS(=O)(=O)c3c(F)cccc3F)c2F)c(-c2ccnc(N)n2)s1 | enzyme activity | inhibitor | radiometric | 1 µM | remaining activity | 91% |
| O=C(Nc1ccc(Oc2ccc(F)cc2)cc1)N1CCc2ncccc2[C@H]1c1ccc(F)cc1 | cell-free assay |  | competition with immobilised ligand | 1 µM | remaining binding | 92% |
| COc1cc(Nc2c(C#N)cnc3cc(OCCCN4CCN(C)CC4)c(OC)cc23)c(Cl)cc1Cl | cell-free assay |  |  | 0.5 µM | remaining signal | 71.3% |
| CCCCN(CCCC)C(=O)CN1C[C@H](c2cc(OC)c3c(c2)OCO3)[C@@H](C(=O)O)[C@@H]1CC(C)(C)CCC | cell-free assay |  | competition with immobilised ligand | 1 µM | remaining binding | 63.2% |
| O=[N+]([O-])c1cccc2[nH]c(CNc3nc(N4CCOCC4)nc4c3ncn4-c3ccsc3)nc12 | binding |  | competition with immobilised ligand | 10 µM | binding vs control | 85% |
| Cc1ccc(NC(=O)c2ccc(C)c(C(F)(F)F)c2)cc1C#Cc1nn(C2CCC(O)CC2)c2ncnc(N)c12 (centres unmarked) | cell-free assay |  |  | 10 µM | remaining signal | 2% |
| CC1=C(C#N)C(c2ccc3c(c2)c(NC(=O)c2ccccc2C)nn3C)C(C#N)=C(C)N1 | cell-free assay |  | competition with immobilised ligand | 1 µM | remaining binding | 80% |
| Cc1cnc(NC2CCOCC2)nc1-n1cnc(C(=O)NC(CN)c2cc(F)cc(Cl)c2)c1 (centres unmarked) | enzyme activity | inhibitor | radiometric | 1 µM | remaining activity | 89% |
| CCN(CC)CCNC(=O)c1c(C)[nH]c(/C=C2\C(=O)Nc3ccc(F)cc32)c1C | cell-free assay |  |  | 0.5 µM | remaining signal | 82.9% |
| COCCOc1nc(-c2ccc(Cl)nc2)nc2c1CN(C(=O)c1ncn3ccccc13)CC2 | cell-free assay |  | competition with immobilised ligand | 0.1 µM | remaining binding | 100% |
| COc1cc(-c2cc(-c3ccc(N4CCNCC4)cc3)cnc2C)cc(OC)c1OC | enzyme activity | inhibitor |  | 1 µM | inhibition | 3% |
| O=C(O)c1cc(-c2ccc(C3CCNCC3)cc2)c2ccc(-c3ccc(C(F)(F)F)cc3)cc2c1 | cell-free assay |  | competition with immobilised ligand | 1 µM | remaining binding | 100% |
| CCOc1cc(-c2nncn2C)ccc1Nc1ncc2cc(C)nc(NCC(C)(C)C)c2n1 | cell-free assay |  | TR-FRET | 1 µM | inhibition | ≤ 15% |
| CCCS(=O)(=O)Nc1ccc(F)c(C(=O)c2c[nH]c3ncc(-c4ccc(Cl)cc4)cc23)c1F | enzyme activity | inhibitor |  | 1 µM | inhibition | < 10% |
| N#CCCc1ccc2c(c1)-c1[nH]c3ccc([N+](=O)[O-])cc3c1CC(=O)N2 | cell-free assay |  |  | 0.5 µM | remaining signal | 66% |
| Cc1sc(C(=O)NC2COC2)cc1-n1cc(NC(=O)Nc2c(F)cccc2Cl)cn1 | enzyme activity | inhibitor |  | 10 µM | remaining activity | 98% |
| CCCOc1ccc(OC)c(F)c1C(=O)c1ccc(C(=O)N[C@@H]2CNC[C@H]2NC(=O)c2ccc3[nH]ncc3c2)cc1 | enzyme activity | inhibitor |  | 10 µM | remaining activity | 81% |
| C#Cc1cccc(Nc2ncnc3cc(OCCOC)c(OCCOC)cc23)c1 | cell-free assay |  |  | 0.5 µM | remaining signal | 106% |
